Screens deposited in PubChem by Sanford-Burnham Center for Chemical Genomics.
Sampled rows, rich in hits. Any-hit rate of the full collection: about 3.9%.
XBP1 UPR activ = adaptive UPR (XBP1) activation; CHO-XBP1 luciferase reporter, IRE1-XBP1 UPR activation, luminescence; percent of tunicamycin response, DMSO as zero; activation, % at 20 µM; 330,000 tested, 0.33% active; AID 463104;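 active = versus positive control, 20 µM dose yields 30% or more activation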;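 note: 100% = tunicamycin at 10 µg/mL and 0% = DMSO only wells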
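Material – CHO cell line with stable XBP1 luciferase reporter · Buffer or medium – F12 plus 10% FBS · Compound – single point, 20 µM final compound, 1% DMSO · Schedule – 16-18 h cell attachment at 37 °C, then 6 h compound exposure · Signal – Steady-Glo luminescence read · Benchmarks – high control tunicamycin 10 µg/mL final, low control DMSO vehicle only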
tim23-1 inh = inhibits growth of tim23-1 mutant yeast; S. cerevisiae tim23-1 growth, BacTiter-Glo luminescence, 24 h; inhibition, % at 20 µM; 330,000 tested, 1.3% active; AID 463212;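 active = growth inhibition of the mutant yeast at or above 50%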;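 note: temperature-sensitive mutant grown at 25 °C; plate controls were DMSO-treated mutant yeast for no effect and medium wells lacking yeast for full effect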
UPR CHOP act = apoptotic UPR (CHOP) activation; activation, % at 10 µM; CHO-CHOP luciferase reporter, luminescence; percent of tunicamycin response over DMSO baseline; AID 449763; 330,000 tested, 0.34% active;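 active = at 10 µM dose, activation of 40% or more, normalized to positive control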;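 note: 100% = tunicamycin at 10 µg/mL and 0% = DMSO alone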
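Assay system: CHO cells with stable CHOP pathway luciferase reporter; Buffer or medium: F12 plus 10% serum; Times: 16-18 h cell attachment, then 6 h compound exposure, 37 °C; Signal: luciferase luminescence; Read-out basis: percent activation relative to tunicamycin control; Control set: tunicamycin high control, DMSO low control.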
TIM10 inh = inhibits growth of TIM10 yeast strain. S. cerevisiae TIM10 strain growth, BacTiter-Glo luminescence, 24 h. 330,000 tested, 1.4% active. inhibition, % at 10 µM;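 active = inhibition of 40% or more at the single tested concentration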;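 note: wild-type TIM10 isogenic control strain grown at permissive 25 °C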
tim10-1 inh = inhibits growth of tim10-1 mutant yeast; 330,000 tested, 2.2% active; AID 463190; inhibition, % at 20 µM; S. cerevisiae tim10-1 ts strain growth, BacTiter-Glo, 24 h;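 active = inhibition of at least 40%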;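 note: mutant grown at 25 °C; 0% = DMSO wells with yeast and 100% = wells holding no yeast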
TIM10 conf = TIM10 yeast growth inhibition, confirmed; shares compounds with TIM10 inh; S. cerevisiae tim10 strain growth, BacTiter-Glo luminescence, 24 h; inhibition, % at 10 µM; 4,600 tested, 63% active; AID 463215;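 active = inhibition of yeast growth at or above a set limit in either of two replicates at 10 µM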;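 note: this counterscreen used the strain with wild-type TIM10; 0% = yeast with DMSO and 100% = medium wells lacking yeast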
tim23-1 confirm = tim23-1 yeast growth inhibition, confirmed. shares compounds with tim23-1 inh. S. cerevisiae tim23-1 growth, BacTiter-Glo luminescence, 24 h. inhibition, % at 20 µM. 4,400 tested, 83% active. AID 463218;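 active = inhibition above about 39% in either of two replicate wells at 20 µM, limit read from the data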;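 note: temperature-sensitive tim23-1 mutant grown at 25 °C; 0% = DMSO wells with yeast and 100% = medium wells without yeast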
Active calls of the source: *; nt = no result given.

SMILES | XBP1 UPR activ | tim23-1 inh | UPR CHOP act | TIM10 inh | tim10-1 inh | TIM10 conf | others
O=C(NCc1cccc2[nH]ccc12)C1CCC(=O)N(CCc2ccc(Cl)cc2)C1 (centres undefined) | -5 | -13 | -1 | 1 | -10 | nt
CC12CCC(C(=O)N(CC(=O)O)C1=O)C2(C)C (centres undefined) | -3 | -1 | -1 | 8 | -11 | nt
Cc1ccc2c(c1)C(=O)C(=O)N2Cc1ccc(F)cc1 | 7 | 46 | 1 | 7 | 24 | nt
CC1=Nc2cc(C(=O)NCC3CCCO3)ccc2Sc2ccc(C)cc21 (centres undefined) | 8 | 12 | 3 | -8 | 12 | nt
CSCCC(NC(=O)c1ccccc1Cl)C(=O)N1CCN(c2ccccn2)CC1 (centres undefined) | -3 | 16 | -1 | 4 | 19 | nt
CCCc1ccc(C(=O)O/N=C(\N)c2ccccn2)cc1 | -13 | 51* | -12 | 52* | 34 | 64* | tim23-1 confirm=57*
FC(F)(F)c1cccc(NC(=S)NCc2ccccc2)c1 | -3 | 32 | 0 | 47* | 35 | 49*
COc1cc(/C=N/Nc2ccc(C(F)(F)F)cn2)cc(OC)c1O | 0 | 11 | 0 | 2 | 5 | nt
Cc1ccccc1C(=O)Nc1ccccc1C(=O)N/N=C\c1ccco1 | 1 | 27 | 0 | 17 | 17 | nt
CN(C)S(=O)(=O)c1ccc(C(=O)NCc2nnc(SCC(=O)c3ccccc3)o2)cc1 | -5 | -11 | -1 | -1 | -1 | nt
O=C(COc1ccc2c(c1)CCC2)N1CCc2ccccc21 | 4 | 15 | 5 | 45* | 21 | 37*
Cc1ccc2[nH]c(C(=O)NCCN3CCCC3)cc2c1 | 2 | -5 | 0 | -8 | -4 | nt
O=[N+]([O-])c1ccc(/C=N/Nc2ncccc2[N+](=O)[O-])s1 | 2 | 3 | 2 | 14 | 23 | nt
O=C1C2=C(Nc3ccccc3SC2c2ccco2)c2ccccc21 (centres undefined) | -6 | 55* | 2 | 46* | 20 | 43* | tim23-1 confirm=82*
COc1ccc(CC(=O)N(C)Cc2cccc(OC)c2OC)cc1S(=O)(=O)N1CCOCC1 | -1 | -25 | 0 | -2 | -15 | nt
O=C(CN1CCN(S(=O)(=O)c2ccccc2F)CC1)N1CCc2ccccc2C1 | -4 | 0 | -1 | 5 | -8 | nt
CSc1ccc(/C=C(\C#N)C(=O)NC2CCCCC2C)cc1 (centres undefined) | -1 | 59* | 2 | 56* | 39 | 65* | tim23-1 confirm=39*
CCC(C(=O)NCCc1ccc(S(N)(=O)=O)cc1)c1ccccc1 (centres undefined) | 1 | 24 | 0 | 7 | 10 | nt
COc1ccc(CCN2CC(C(=O)NCC(=O)Nc3ccc(F)c(F)c3)CC2=O)cc1OC (centres undefined) | 1 | -4 | 1 | -5 | 12 | nt
Cc1[nH]c2ccccc2c1N=Nc1ccccc1F | 2 | 72* | 4 | 50* | -18 | 55* | tim23-1 confirm=-51
CCOC(=O)N1CCC2(CC1)C(C#N)=C(N)Oc1c2sc2nc(C)cc(C)c12 | 4 | 61* | -1 | 51* | 36 | 36* | tim23-1 confirm=51*
COc1ccc(CCNC(=S)NC(=O)c2ccc(Br)cc2)cc1OC | 7 | 40 | 2 | 39 | 20 | nt
COc1cc2c(cc1NC(=O)COC(=O)Cn1cnc3ccccc31)oc1ccccc12 | 2 | -8 | 10 | 41* | 26 | -11
COc1ccc(C2NC(=O)c3ccccc3O2)cc1 (centres undefined) | 0 | 29 | 1 | 25 | 24 | nt
COc1ccc(C2CC(=O)Oc3cc(O)cc(O)c32)cc1 (centres undefined) | 2 | 15 | 0 | 2 | 10 | nt
SMILES | XBP1 UPR activ | tim23-1 inh | UPR CHOP act | TIM10 inh | tim10-1 inh | TIM10 conf | others
NNC(=O)c1cc(C23CC4CC(CC(C4)C2)C3)[nH]n1 | -2 | 19 | -3 | 11 | 9 | nt
COc1ccc(C(=O)O/N=C(/C)c2cccs2)cc1 | -9 | 48 | -6 | 6 | 23 | nt
COc1ccc(C(=O)NCc2ncccc2C)cc1OC1CCN(C(C)=O)CC1 | -9 | 8 | 2 | 7 | 3 | nt
O=C(Nc1ccc(CSc2ccccc2)cc1)c1ccco1 | 2 | 22 | 5 | 2 | 2 | nt
CSc1ccc(S(=O)(=O)NC2CC2)cc1 | 2 | 4 | 1 | -2 | -3 | nt
O=C(NC(=S)Nc1cnc2ccccc2c1)c1ccccc1 | 3 | 53* | 4 | 51* | 18 | 54* | tim23-1 confirm=69*
COc1ccc(C(=O)Nc2ccc3ccccc3c2)c(OC)c1 | -3 | 60* | 4 | 57* | 18 | 62* | tim23-1 confirm=80*
CN1CCSc2ccc(C(=O)Nc3cccc(F)c3)cc21 | 2 | 68* | 7 | 47* | -15 | 51* | tim23-1 confirm=71*
O=C(C[n+]1ccccc1)N/N=C/c1cc(Br)cc(Br)c1O | 1 | 68* | 1 | 56* | 37 | 68* | tim23-1 confirm=69*
Cc1ccc(NC(=O)c2cc(C)n(-c3ccccc3)c2C)cc1 | -5 | 52* | -8 | 50* | 34 | -22 | tim23-1 confirm=58*
Cc1ccnc2c1ccc1c(C)ccnc12 | 6 | 71* | 19 | 50* | 35 | -28 | tim23-1 confirm=60*
CC(C)(C)NC(=S)NC(=O)C12CC3CCC(CC(C3)C1)C2 | 0 | 50* | 1 | 45* | 36 | -12 | tim23-1 confirm=59*
O=[S@]1Oc2ccccc2-c2ccccc21 | 1 | 69* | -1 | 58* | 5 | 76* | tim23-1 confirm=-41
CC12CC3CC(C)(C1)CC(C(=O)NC(=S)N1CCCCC1)(C3)C2 | -1 | 51* | 0 | 41* | 25 | 14 | tim23-1 confirm=32
COCc1cc(=O)[nH]c(SCCS(=O)(=O)c2ccc(Cl)cc2Cl)n1 | 0 | 58* | 0 | 44* | 31 | 35* | tim23-1 confirm=28
O/C(=C\c1nc2ccccc2nc1/C=C(\O)c1ccccc1)c1ccccc1 | 13 | 63* | 5 | 45* | 37 | 54* | tim23-1 confirm=68*
CCNS(=O)(=O)c1ccc(C(=O)OCc2cc(=O)oc3cc(OC)ccc23)cc1 | 9 | -1 | 2 | 7 | -11 | nt
Cc1ccc(NC(=O)c2ccccc2)s1 | 0 | 55* | 0 | 58* | 26 | 38* | tim23-1 confirm=74*
CCOc1ccc2cc(C#N)c(SCC(=O)N3CCC(C)CC3)nc2c1 | 3 | 52* | 1 | 59* | 36 | 14 | tim23-1 confirm=50*
CC1CCc2cc(F)cc3c(O)c(C(=O)NCc4ccco4)c(=O)n1c23 (centres undefined) | -1 | 55* | -1 | 49* | 30 | -4 | tim23-1 confirm=51*
N/C(=N\OC(=O)c1ccc(Cl)cc1[N+](=O)[O-])c1ccccn1 | -7 | 77* | 1 | 62* | 7 | 71* | tim23-1 confirm=71*
